Screening data from PubChem BioAssay.
Shown are actives, neighbours in structure and some others; about 1.8% of the full set was active somewhere.
M5 antag: human M5 muscarinic receptor antagonists, primary screen, CHO cells, Fluo-8 calcium fluorescence; Muscarinic acetylcholine receptor M5 (Homo sapiens), P08912; CHO-hM5 cells, ACh EC80; inhibition, % at 3 µM; hit rate 0.59% among 360,000; AID 624040, 2012;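 active = inhibition above a per-plate cutoff, the mean of that plate's test compounds plus 3 SD, cut at about 27% in these data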;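 also: 0% = acetylcholine EC80 with DMSO and 100% = DMSO without agonist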
CHRM4 antagonist: human M4 muscarinic receptor antagonists, primary screen, CHO cells, Fluo-8 calcium fluorescence; Muscarinic acetylcholine receptor M4 (Homo sapiens), P08173; CHO-hM4 cells, ACh EC80; inhibition, % at 3 µM; hit rate 0.73% among 360,000; AID 624125, 2012;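 active = inhibition above its plate's cutoff, the mean inhibition of sample wells plus 3 SD, cut at about 27% in these data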;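 also: 0% = acetylcholine EC80 with DMSO and 100% = DMSO without agonist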
Target sequence (P08173 whole entry, looked up): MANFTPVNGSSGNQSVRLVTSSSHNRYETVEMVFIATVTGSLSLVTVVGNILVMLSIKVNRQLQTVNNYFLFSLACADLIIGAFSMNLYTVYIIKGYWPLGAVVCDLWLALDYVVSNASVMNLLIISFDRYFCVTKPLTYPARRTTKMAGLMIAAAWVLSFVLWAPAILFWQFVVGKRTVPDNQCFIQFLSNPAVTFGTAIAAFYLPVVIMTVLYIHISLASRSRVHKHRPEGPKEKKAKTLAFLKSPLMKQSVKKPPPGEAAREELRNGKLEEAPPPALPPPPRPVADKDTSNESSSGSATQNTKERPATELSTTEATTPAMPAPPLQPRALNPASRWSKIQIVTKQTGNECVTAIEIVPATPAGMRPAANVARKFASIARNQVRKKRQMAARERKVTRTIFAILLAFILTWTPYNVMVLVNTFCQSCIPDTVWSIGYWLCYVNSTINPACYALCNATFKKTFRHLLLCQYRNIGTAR
CHRM5 agonist: human M5 muscarinic receptor agonists, primary screen, CHO-K1 cells, Fluo-8 calcium fluorescence | hit rate 0.19% among 360,000 | activation, % at 3 µM | AID 624037, 2012 | CHO-K1 hM5 cells; 0% DMSO wells, 100% maximal acetylcholine response;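 active = activation above the run's mean over test compounds plus 3 SD, cut at about 23% in these data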;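 also: signal is peak over basal fluorescence ratio across the kinetic read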
M5 PAM: human M5 muscarinic receptor positive allosteric modulators, primary screen, CHO-K1 cells, Fluo-8 calcium fluorescence | Muscarinic acetylcholine receptor M5 (Homo sapiens), P08912 | CHO-K1 hM5, ACh EC20 PAM; 0% = ACh EC20, 100% = ACh EC100 | activation, % at 3 µM | hit rate 0.3% among 360,000 | AID 624038, 2012;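 active = activation above the run cutoff, the mean activation of all test compounds plus 3 SD, cut at about 18% in these data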
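System: CHO-K1 hM5 cells. Reagent: acetylcholine, EC20 level. Compound dosing: single dose, 3 µM nominal final test concentration. Timing: Post-acetylcholine fluorescence recording 140 s. Detection: Fluo-8 calcium fluorescence. Read-out: % activation, ACh-normalized. Benchmarks: ACh EC20 and EC100 wells. Repeats: singlicate, one well per test compound.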
CHRM4 agonist: human M4 muscarinic receptor agonists, primary screen, CHO-K1 cells, Fluo-8 calcium fluorescence | hit rate 0.14% among 360,000 | activation, % at 3 µM | AID 624127, 2012 | CHO-K1 hM4/Gqi5; vehicle 0%, full acetylcholine response 100%;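 active = activation above the run mean over all test wells plus 3 SD, cut at about 32% in these data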;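 also: peak over basal fluorescence ratio per well then scaled between controls; 0% = DMSO wells and 100% = acetylcholine at EC100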
CHRM4 PAM: human M4 muscarinic receptor positive allosteric modulators, primary screen, CHO-K1 cells, Fluo-8 calcium fluorescence. CHO-K1 hM4/Gqi5, ACh EC20; 0% = ACh EC20, 100% = maximal ACh. activation, % at 3 µM. hit rate 0.4% among 360,000;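 active = activation above its plate's cutoff, the mean activation of sample wells plus 3 SD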
Starred values were filed as active, the others as inactive; ! = repeats disagree.

SMILES	M5 antag	CHRM4 antagonist	CHRM5 agonist	M5 PAM	CHRM4 agonist	CHRM4 PAM
N#C/C(=C/c1ccc(N2CCCCC2)o1)C(=O)Nc1ccc2ccccc2c1	90.9*	84.4*	456.6*	-20.9	181.3*	-22.6
CN1CCN(CCC(=O)N2c3ccccc3Sc3ccc(Cl)cc32)CC1	8.9	21.0	-6.6	-14.8	0.3	-20.1
CCN(CC)CCCOC(=O)C(c1ccccc1)c1ccccc1	98.2*	91.2*	-5.9	-23.8	2.1	-14.7
CCC[C@@H](CN1CCC[C@H]1CN1C(N)=NC[C@@H]1Cc1ccccc1)N1C[C@@H](Cc2ccccc2)N(CCCC2CCCC2)C1=N	20.9	12.2	-8.9	-38.5	-0.2	-12.5
Cc1ccc(C(=O)OCC(=O)N2CC(C)OC(C)C2)cc1 (configuration not stated)	22.5	-6.5	-2.6	-8.5	2.3	15.7*
CN(C)S(=O)(=O)c1ccc(-c2csc(N/N=C/c3ccco3)n2)cc1	24.3	30.2*	6.2	-33.8	22.6	-32.7
Cc1ccc(Cl)cc1NC(=O)CCC(=O)Nc1cc(Cl)ccc1C	-3.7	-3.2	-3.8	24.0*	1.3	8.0
CC1(C(=O)NS(=O)(=O)c2ccc(C#N)cc2)CCN1C(=O)C1(c2ccc(Cl)cc2)CC1 (configuration not stated)	-7.8	-8.6	0.5	2.4	0.8	4.6
CC1(C)NC(=O)N(CC(=O)OCC(=O)c2ccc(F)cc2)C1=O	-3.4	-8.2	1.8	8.3	2.0	10.8
COc1ccc(C2=Nc3ccccc3N(C(=O)c3ccc(C(F)(F)F)cc3)C2C(=O)NCc2ccccc2)cc1 (configuration not stated)	2.0	5.5	-0.3	-5.1	2.3	-4.8
O=C(COc1ccc([N+](=O)[O-])cc1)NNC(=O)Nc1cccc(F)c1	29.2*	6.9	-0.3	-10.9	1.3	-5.8
CC1CCCCN1CC(=O)NC(c1ccccc1)c1ccccc1 (configuration not stated)	8.5	8.0	-10.5	-9.8	-0.7	-19.4
COc1ccc(-c2nnc(OC)c3ccccc23)cc1	3.6	34.6*	0.0	-1.7	0.9	-14.7
S=c1nc[nH]c2c1ncn2C1CCCO1 (configuration not stated)	-16.6	-11.4	-0.7	18.7*	0.2	-4.8
CN(C)CCCN(C(=O)CCc1ccccc1)c1nc2ccc(F)cc2s1	7.1	6.6	-3.3	-1.4	3.0	-5.9
COc1ccc(-c2nc3ccccn3c2NCc2ccc3c(c2)OCO3)cc1	10.3	5.8	-5.6	-35.3	8.0	-10.6
CCCCN1C(=O)C(CC(=O)NCc2cccc3ccccc23)CC(C(=O)N2CCCCCC2)=C1C (configuration not stated)	1.9	-3.1	1.4	-8.3	4.2	-0.9
O=C(/C=C/c1ccc(F)cc1)NC(=S)N1CCN(c2ccccn2)CC1	-11.3	-16.5	0.6	18.7*	0.6	2.9
CN(C1CCCCC1)S(=O)(=O)c1ccc2c(c1)c(=O)c(C(=O)NCCN1CCCC1)cn2C	-3.5	1.6	-2.5	3.1	1.2	-12.1
Cc1ccc(S(=O)(=O)N2c3ccccc3OC(C(=O)OC(C)(C)C)(C(=O)OC(C)(C)C)C2CC(=O)c2ccccc2)cc1 (configuration not stated)	-1.3	-9.2	-1.3	0.5	3.1	10.8
Cc1ccc(C(C)C)cc1OCC(=O)NNC(=O)Nc1ccccc1	-0.4	61.0*	-6.2	-3.8	3.6	-15.9
CCOC(=O)C(=O)c1cn(C2OCC(OC(C)=O)C(OC(C)=O)C2OC(C)=O)c2ccccc12 (configuration not stated)	-6.1	-3.8	-1.3	3.9	2.2	22.0*
CCCCCC(=O)Nc1cc(S(=O)(=O)N2CCOCC2)ccc1N1CCCC1	25.3	6.8	1.6	30.1*	0.3	-3.5
CCCCS/C(=C(/C#N)C(N)=O)c1cc2c([nH]1)CCCC2	7.0	34.3*	-6.9	-16.2	-1.9	-29.1
CCOc1cccc(-c2cnc3cccnn23)c1	12.9	-9.4	-4.3	-9.9	0.0	1.8
SMILES	M5 antag	CHRM4 antagonist	CHRM5 agonist	M5 PAM	CHRM4 agonist	CHRM4 PAM
O=C(NCCn1cc(SCc2ccc(F)cc2)c2ccccc21)c1ccccc1F	4.2	28.2*	0.8	-15.8	8.5	-12.2
CC(=O)NCC(=O)OC(C)C(=O)Nc1ccc(C(C)=O)cc1 (configuration not stated)	-5.3	-1.0	-0.2	25.1*	0.6	1.5
CC(OC(=O)/C(C#N)=C/c1ccc(N(C)C)cc1)C(=O)N(C)Cc1ccccc1 (configuration not stated)	11.5	6.4	32.2*	-10.6	19.2	-13.0
Cc1oc(C(=O)O)cc1COc1ccccc1Cl	6.3	-1.0	29.7*	41.8*	1.5	11.3
COc1ccc(/C(O)=C2\C(=O)C(=O)N(c3cc(C)on3)C2c2ccc(OC)c(OC)c2)cc1OC (configuration not stated)	1.6	2.4	-2.7	0.1	0.1	1.3
COc1ccc(-c2nc3c(Cl)cc(C(F)(F)F)cn3c2Cc2ccc(C)cc2)cc1OC	-10.5	-8.2	2.3	2.6	-0.4	7.5
O=C1NC[C@@H](CCCCN2CCN(CCc3ccc(O)cc3)C(=O)C2=O)N(CCc2ccc(O)cc2)C1=O	-3.4	-11.0	0.9	4.6	1.1	10.4
Cc1ccc2nc(-c3ccc(C#N)cc3)c(Cc3ccccc3C(F)(F)F)n2c1	6.9	-1.2	-5.6	-8.5	-0.6	0.7
Cc1cc(C)c2cc(C#N)c(NCCNC(=O)c3ccncc3)nc2c1	-5.3	-1.1	4.5	3.2	2.8	2.8
O=C(Nc1csc([N+](=O)[O-])c1)Nc1ccccc1Cl	45.1*	28.6*	-0.5	-35.4	25.4	-27.1
Cc1ccc(Cl)cc1N1CCN(Cc2cc(=O)n3ccsc3n2)CC1	-14.0	-16.7	0.3	19.2*	4.5	1.6
CS(=O)(=O)N1CCCC(c2nc(-c3ccc(S(=O)(=O)NCc4ccccc4)cc3)no2)C1 (configuration not stated)	28.7*	33.4*	11.5	-16.2	26.0	-27.8
CC1(c2ccc(OC(F)F)cc2)NC(=O)N(CC(=O)Nc2ccc(S(N)(=O)=O)cc2)C1=O (configuration not stated)	0.8	4.3	-1.1	-6.6	0.5	-8.6
O=C(OCc1cn([C@H]2CN(C(=O)C3CCCCC3)[C@@H](c3ccc(Cl)cc3)C[C@@H]2O)nn1)c1ccccc1	0.8	-6.6	1.6	-0.1	4.2	0.4
COc1ccc(C2=Nn3c(nnc3-c3ccccc3F)SC2)cc1OC1CCCC1	11.6	28.7*	-9.7	-31.8	5.8	-9.3
Cc1ccc(S(=O)(=O)N2CCCC2C(=O)NCc2ccccc2Cl)cc1 (configuration not stated)	-16.5	2.4	3.0	18.8*	1.1	-0.1
O=C1CN(C(=O)COC(=O)c2ccccc2O)c2ccccc2N1	-2.6	-4.4	2.2	2.2	1.3	1.4
